Measurements from ChEMBL document CHEMBL4425135, “Novel C-Ring-Hydroxy-Substituted Controlled Deactivation Cannabinergic Analogues” (J Med Chem, 2016).
Calls of active or inactive are those of the source. No cut-off for these calls is given here.

How the values were obtained:
Cannabinoid receptor 2 [1] = biological target: Cannabinoid receptor 2 (Mus musculus, UniProt P47936); test: Displacement of [3H]CP55940 from mouse CB2 receptor expressed in HEK293 cell membranes by scintillation counting method
Sequence of Cannabinoid receptor 2 (Mus musculus, UniProt P47936) (P47936 whole entry): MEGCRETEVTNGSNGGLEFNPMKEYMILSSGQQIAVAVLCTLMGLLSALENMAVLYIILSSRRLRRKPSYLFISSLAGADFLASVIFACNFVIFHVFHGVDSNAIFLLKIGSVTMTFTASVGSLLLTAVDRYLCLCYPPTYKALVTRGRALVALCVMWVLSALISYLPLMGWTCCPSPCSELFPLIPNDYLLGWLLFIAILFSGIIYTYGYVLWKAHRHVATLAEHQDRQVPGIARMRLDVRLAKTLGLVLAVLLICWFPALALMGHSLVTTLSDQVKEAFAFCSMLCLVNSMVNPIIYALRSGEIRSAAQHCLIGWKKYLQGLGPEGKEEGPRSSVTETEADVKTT
In short: (§1)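 Competition binding against [3H]CP-55,940 using rat brain membranes (CB1) or membranes of HEK293 cells expressing mouse or human CB2. IC50 from nonlinear regression, converted to Ki. Each experiment run in triplicate; Ki is the mean of three independent experiments.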

Cannabinoid receptor 1 [2] = biological target: T1, Cannabinoid receptor 1 (Rattus norvegicus, UniProt P20272); test: Displacement of [3H]CP55940 from CB1 receptor in rat brain membranes by scintillation counting method; assay type: cell membranes; in short: as §1
T1 sequence (P20272 whole entry): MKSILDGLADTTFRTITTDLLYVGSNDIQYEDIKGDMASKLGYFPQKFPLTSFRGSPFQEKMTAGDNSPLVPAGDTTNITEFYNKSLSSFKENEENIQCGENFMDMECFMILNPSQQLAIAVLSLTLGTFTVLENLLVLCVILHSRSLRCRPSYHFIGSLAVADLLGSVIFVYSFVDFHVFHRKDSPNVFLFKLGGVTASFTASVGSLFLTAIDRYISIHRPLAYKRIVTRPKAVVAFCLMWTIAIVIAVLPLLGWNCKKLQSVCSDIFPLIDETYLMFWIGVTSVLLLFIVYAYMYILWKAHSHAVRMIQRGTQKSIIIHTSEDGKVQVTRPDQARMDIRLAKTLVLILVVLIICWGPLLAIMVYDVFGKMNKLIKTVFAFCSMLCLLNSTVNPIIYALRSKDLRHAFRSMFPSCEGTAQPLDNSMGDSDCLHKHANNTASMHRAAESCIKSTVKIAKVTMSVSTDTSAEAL

Cannabinoid receptor 2 [3] = biological target: T2, Cannabinoid receptor 2 (Homo sapiens, UniProt P34972); test: Agonist activity at human CB2 receptor expressed in HEK293 cells assessed as decrease in forskolin-stimulated cAMP levels after 30 mins; assay type: functional, cell-based
T2 sequence (P34972 whole entry): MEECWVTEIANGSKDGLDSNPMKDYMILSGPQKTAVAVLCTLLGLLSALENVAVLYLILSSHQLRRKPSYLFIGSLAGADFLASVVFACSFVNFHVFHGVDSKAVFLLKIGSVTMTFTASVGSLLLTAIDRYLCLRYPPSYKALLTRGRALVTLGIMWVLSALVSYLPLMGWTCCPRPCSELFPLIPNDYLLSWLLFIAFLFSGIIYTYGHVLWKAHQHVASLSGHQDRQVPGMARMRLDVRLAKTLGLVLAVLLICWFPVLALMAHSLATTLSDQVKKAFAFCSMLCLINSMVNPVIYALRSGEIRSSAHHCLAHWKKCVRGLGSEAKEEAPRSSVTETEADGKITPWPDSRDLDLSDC
In short: (§2)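 Stably transfected HEK293 cells harvested with Versene, washed in HBSS, resuspended in stimulation buffer. Cells exposed to graded compound concentrations in buffer containing forskolin (2 μM final), 30 min at room temperature. cAMP read by TR-FRET (Eu-cAMP tracer plus ULight anti-cAMP antibody, 60 min room temperature). EC50 from nonlinear regression.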

[4] = Half life in rat plasma assessed as esterase-mediated compound hydrolysis at 200 uM by HPLC method; assay type: ADME, cell-free
In short: (§3)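 Compound diluted to 200 μM in mouse or rat plasma and shaken at 37 °C, 100 rpm. Samples taken at timed points, diluted 1:4 in acetonitrile and centrifuged. Supernatant analysed by reversed-phase C18 HPLC, acetonitrile/acidified water gradient, UV detection. 4-Nitrophenyl butyrate run as control in each experiment. Half-life from exponential decay fit.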

Rattus norvegicus [5] = test: Hypothermic activity in sc dosed Sprague-Dawley rat assessed as decrease in rectal body temperature measured over 6 hrs; assay type: functional
In short: (§4)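 Female Sprague-Dawley rats, 250–350 g, n = 6/group, retested with ≥5 days between sessions. Dosed sc (1.0 mL/kg) in 20% ethanol/20% alkamuls/60% saline diluted with saline. Rectal thermistor at 6 cm depth. Two baselines 15 min apart, then readings every 30 min for 3 h and hourly to 6 h. Change taken from mean baseline.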

Rattus norvegicus [6] = test: Hypothermic activity in Sprague-Dawley rat assessed as decrease in rectal body temperature at 3 mg/kg, sc measured over 6 hrs; assay type: functional; in short: as §4
Rattus norvegicus [7] = test: Hypothermic activity in Sprague-Dawley rat assessed as time required for decrease in rectal body temperature at 0.03 to 3 mg/kg, sc; assay type: functional; in short: as §4
[8] = Half life in mouse plasma assessed as esterase-mediated compound hydrolysis at 200 uM by HPLC method; assay type: ADME, cell-free; in short: as §3
Rattus norvegicus [9] = test: Hypothermic activity in Sprague-Dawley rat assessed as decrease in rectal body temperature at 0.1 mg/kg, sc measured over 6 hrs; assay type: functional; in short: as §4
Cannabinoid receptor 1 [10] = biological target: T1, Cannabinoid receptor 1; test: Agonist activity at rat CB1 receptor expressed in HEK293 cells assessed as decrease in forskolin-stimulated cAMP levels after 30 mins; assay type: functional, cell-based; in short: as §2
Cannabinoid receptor 2 [11] = biological target: T2, Cannabinoid receptor 2; test: Agonist activity at human CB2 receptor expressed in HEK293 cells assessed as decrease in forskolin-stimulated cAMP levels at 500 nM after 30 mins relative to CP-55940; assay type: functional, cell-based
Rattus norvegicus [12] = test: Hypothermic activity in Sprague-Dawley rat assessed as decrease in rectal body temperature at 0.1 mg/kg, sc after 6 hrs; assay type: functional, organism-based; in short: as §4
[13] = biological target: Cannabinoid receptor 1 (Rattus norvegicus) (UniProt P20272); test: Agonist activity at rat CB1 receptor expressed in HEK293 cells assessed as decrease in forskolin-stimulated cAMP levels at 500 nM after 30 mins relative to CP-55940; assay type: functional, cell-based
Sequence of Cannabinoid receptor 1 (Rattus norvegicus) (P20272 whole entry): as the sequence (P20272 whole entry) above

Rattus norvegicus [14] = test: Hypothermic activity in Sprague-Dawley rat assessed as time required for decrease in rectal body temperature at 0.1 to 3 mg/kg, sc; assay type: functional; in short: as §4
Mus musculus [15] = test: Analgesic activity in CD1 mouse assessed as increase in tail flick latency at 1 mg/kg, ip measured at 180 mins relative to control; assay type: functional
In short: (§5)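 Male CD-1 mice, 30–35 g, n = 6, each used once, habituated over three mock sessions at 38 °C. Tail-flick latency in a 52 °C water bath at baseline, then 20, 60, 180 and 360 min after ip dosing (10 mL/kg). Vehicle 2% DMSO/4% Tween-80/4% propylene glycol with saline, freshly prepared. Scored as %MPE.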

Squirrel monkey [16] = test: Induction of CB1-related discriminative stimulus effect in squirrel monkey assessed as time required for 50% loss of full effect at 0.001 mg/kg, im; assay type: functional, organism-based; conditions: Saimiri sciureus
In short: (§6)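 Squirrel monkeys trained on two levers to discriminate 0.01 mg/kg im CB1 agonist from vehicle. After im test dosing, sequential sessions began at 15, 30, 60, 120, 240, 480 and 960 min, with some groups also tested at 36 and 48 h. Measured percent responding on the agonist lever (≥90% counted as full substitution) and overall response rate.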

Squirrel monkey [17] = test: Effect on response rate in squirrel monkey at 0.001 mg/kg, im; assay type: functional, organism-based; conditions: Saimiri sciureus; in short: as §6
Mus musculus [18] = test: Analgesic activity in CD1 mouse assessed as increase in tail flick latency at 1 mg/kg, ip measured at 20 mins relative to control; assay type: functional; in short: as §5
Mus musculus [19] = test: Analgesic activity in CD1 mouse assessed as increase in tail flick latency at 1 mg/kg, ip measured at 60 mins relative to control; assay type: functional; in short: as §5
Mus musculus [20] = test: Analgesic activity in CD1 mouse assessed as increase in tail flick latency at 1 mg/kg, ip measured at 360 mins relative to control; assay type: functional; in short: as §5
Cannabinoid receptor 2 [21] = biological target: T2, Cannabinoid receptor 2; test: Displacement of [3H]CP55940 from human CB2 receptor expressed in HEK293 cell membranes by scintillation counting method; in short: as §1
Rattus norvegicus [22] = test: Hypothermic activity in Sprague-Dawley rat assessed as time required for decrease in rectal body temperature at 0.01 to 1 mg/kg, sc; assay type: functional; in short: as §4
Squirrel monkey [23] = test: Induction of CB1-related discriminative stimulus effect in squirrel monkey at 0.001 mg/kg, im after 1 hr; assay type: functional, organism-based; conditions: Saimiri sciureus; in short: as §6
Squirrel monkey [24] = test: Induction of CB1-related discriminative stimulus effect in squirrel monkey at 0.001 mg/kg, im after 4 to 16 hrs; assay type: functional, organism-based; conditions: Saimiri sciureus; in short: as §6
Rattus norvegicus [25] = test: Hypothermic activity in Sprague-Dawley rat assessed as decrease in rectal body temperature at 1 mg/kg, sc measured over 6 hrs; assay type: functional; in short: as §4

Row | Structure (SMILES) | Ki (Cannabinoid receptor 2 [1]) | Ki (Cannabinoid receptor 1 [2]) | EC50 (Cannabinoid receptor 2 [3]) | t1/2 [4] | Activity (Rattus norvegicus [5]) | ED50 (Rattus norvegicus [5]) | T (Rattus norvegicus [6]) | t1/2 [8] | T (Rattus norvegicus [9]) | EC50 (Cannabinoid receptor 1 [10]) | Emax (Cannabinoid receptor 2 [11]) | Activity (Rattus norvegicus [12]) | Emax [13] | other results
1 | CC(C)(C(=O)O)c1cc(O)c2c(c1)OC(C)(C)[C@@H]1CC[C@@H](CO)C[C@@H]21 | > 10000 nM | > 10000 nM |  |  |  |  |  |  |  |  |  |  |  | 
2 | CCCCOC(=O)C(C)(C)c1cc(O)c2c(c1)OC(C)(C)[C@@H]1CC=C(CO)C[C@@H]21 |  |  | 5.7 nM | 39.1 min | Dose-dependent effect | 0.04 mg/kg | 4.7 - 7.2 °C | 5 min | >4 °C | 4.6 nM | 83% | inactive | 89% | Time (Rattus norvegicus [7]): 1 to 3 h
3 | CC1(C)Oc2cc(CC(=O)O)cc(O)c2[C@@H]2C[C@@H](O)CC[C@H]21 | > 10000 nM | > 10000 nM |  |  |  |  |  |  |  |  |  |  |  | 
4 | CCCCOC(=O)C(C)(C)c1cc(O)c2c(c1)OC(C)(C)[C@@H]1CC[C@@H](O)C[C@@H]21 |  |  | 9 nM | 10.2 min | Dose-dependent effect | 0.74 mg/kg | 4.7 - 7.2 °C | 2.7 min |  | 8.6 nM | 85% |  | 85% | Time (Rattus norvegicus [14]): 1 to 3 h
5 | CCCCOC(=O)C(C)(C)c1cc(O)c2c(c1)OC(C)(C)[C@@H]1CC[C@@H](CO)C[C@@H]21 | 0.1 nM | 2.4 nM | 0.3 nM | 39.2 min | Dose-dependent effect | 0.04 mg/kg |  | 3.1 min | >4 °C | 2.5 nM | 82% | inactive | 87% | MPE (Mus musculus [15]): 97%; T1/2 (Squirrel monkey [16]): 48 min; Activity (Squirrel monkey [17]): inactive; MPE (Mus musculus [18]): 94%; MPE (Mus musculus [19]): 96%; MPE (Mus musculus [20]): 58%; Ki (Cannabinoid receptor 2 [21]): 3.1 nM; Time (Rattus norvegicus [22]): 1 to 3 h; Activity (Squirrel monkey [23]): Active; Activity (Squirrel monkey [24]): inactive; T (Rattus norvegicus [25]): 4.7 - 7.2 °C
6 | CC(C)(C(=O)O)c1cc(O)c2c(c1)OC(C)(C)[C@@H]1CC[C@H](O)C[C@@H]21 | > 10000 nM | > 10000 nM |  |  |  |  |  |  |  |  |  |  |  | 
